Assay [1] in a line: inhibitors of TNFa-induced NFkB p65 translocation, primary screen, imaging, HUVEC, MLSMR starter and 10KST1 sets (AID 438;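 active means inhibition above 20% together with a positive visual image hit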;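 further: compound added about 3h40 before a 20 min TNFalpha stimulation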;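 on inhibition: signal is the nuclear over cytoplasmic p65 intensity ratio per well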). To be noted: HUVEC TNFa-induced p65 nuclear translocation; cell count: measured here: nuclei count (cytotoxicity indicator), at 2.08 µM; inhibition: at 2 µM, stronger effect = higher value, 0% TNFa-plus-vehicle, 100% no-TNFa wells.
Assay [2] in a line: reduction of polyQ htt aggregates in cells – imaging, exon1htt(103Q)mCFP cells, high-content imaging, primary screen (AID 483;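 active means visual image review flags a hit and inhibition of aggregation exceeds 20%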;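 further: compound exposure lasted 3 days before fixation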;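 on nuclei count: percent of the per-plate median nuclei count of sample wells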). To be noted: exon1htt(103Q)mCFP cell line, aggregate imaging, at 2 µM; inhibition of aggregation: stronger effect = higher value; nuclei count: measured here: cell count, toxicity.
Assay [3] in a line: endothelial E-selectin expression blockers – imaging, HUVEC, immunofluorescence, MLSMR starter and 10KST1 sets, primary screen (AID 487;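 active means visually confirmed hit in the image check and inhibition above 20%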;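 on inhibition: signal is fraction of cell area covered by stained E-selectin grains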;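 on nuclei count: 100% = median nuclei count of all wells on the same plate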). The following applies: HUVEC TNFalpha-induced E-selectin immunofluorescence imaging, at 2 µM; inhibition: stronger effect = higher value; nuclei count: measured here: cell number, toxicity.
Assay [4] addresses Voltage-gated potassium channel subunit beta-2 (Rattus norvegicus) (UniProt P62483). In words: inhibitors of rat Kvbeta2 reductase activity – biochemical, NADPH fluorescence, primary screen (AID 622;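 active means fluorescence slope higher than the sample average by over 3 SD, cut at about -0.22 in these data, passing the limit was not always enough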;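 further: slope of raw intensity against log time taken from 70 to 1610 s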). To be noted: recombinant KvBeta, 4-cyanobenzaldehyde reduction, at 10 µM, stronger effect = higher value.
For assay [5] the target is unchanged. In words: enhancers of rat Kvbeta2 NADPH turnover – biochemical, NADPH fluorescence, primary screen (AID 623;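 active means NADPH fluorescence slope more negative than the mean of all samples by about 3 SD, 99.7% confidence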;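 further: fluorescence intensity change per second fitted from 20 to 320 s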). The following applies: Recombinant KvBeta, NADPH fluorescence decrease slope, 10 min; at 10 µM; stronger effect = lower value.
The target in assay [6] is Alpha-2C adrenergic receptor (Homo sapiens) (UniProt P18825). The assay is described as follows: compounds altering alpha2C-coupled GIRK flux – cell-based, HEK293 alpha2C/GIRK1/2, thallium flux, primary screen (AID 624;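 active means fluorescence slope after compound addition differing from the mean of all screened samples at 99.7% confidence, in either direction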;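 further: slope of fluorescence ratio to pre-addition baseline per second over 15 to 24 s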). The following applies: thallium flux BTC fluorescence, at 10 µM, actives lie on both sides.
Sequence of Alpha-2C adrenergic receptor (Homo sapiens) (P18825 whole entry, looked up): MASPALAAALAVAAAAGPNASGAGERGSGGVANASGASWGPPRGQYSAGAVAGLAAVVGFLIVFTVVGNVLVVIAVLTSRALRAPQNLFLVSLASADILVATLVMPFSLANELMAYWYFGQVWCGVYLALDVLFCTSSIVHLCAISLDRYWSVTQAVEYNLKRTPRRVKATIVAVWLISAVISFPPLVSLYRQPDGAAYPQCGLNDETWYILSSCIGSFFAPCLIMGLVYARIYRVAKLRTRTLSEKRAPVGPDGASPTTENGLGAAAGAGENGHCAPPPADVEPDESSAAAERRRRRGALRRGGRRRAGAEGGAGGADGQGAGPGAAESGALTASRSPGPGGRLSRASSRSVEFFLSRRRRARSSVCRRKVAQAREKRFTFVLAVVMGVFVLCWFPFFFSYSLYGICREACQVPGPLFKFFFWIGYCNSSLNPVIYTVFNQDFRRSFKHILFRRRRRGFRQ
Assay [7] in a line: inhibitors of larval lipid processing in zebrafish, primary screen, whole organism, PED6 fluorescence, gall bladder and intestine (AID 686;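 active means a full or partial loss of lipid-probe fluorescence in the fish gall bladder, intestine or both, judged by eye; inactive means no fluorescence loss, or compound toxic to the fish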;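 further: larvae 5 to 7 days old with five fish per well; signal comes from phospholipase A2 cleavage of quenched PED6 carried via bile; overnight exposure to compound and PED6 before scoring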). The following applies: Zebrafish larvae PED6 lipid processing, fluorescence scoring; screened at 20 µM (by protocol). The method, boiled down:
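system = live zebrafish larvae aged 5-7 days, whole organism | probe or stimulus = ingested quenched lipid PED6 at 100 nM | doses = 20 µM single dose | timing = overnight exposure | detection = fluorescence microscopy with visual scoring of gall bladder and intestine | read-out = visual per-well fluorescence inhibition score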

The nature of assay [8]: blockers of RIG-like receptor reporter activation – cell-based, Sendai virus stimulus, luciferase, 10K MLSCN set, TLR/RLR signaling modifier project, primary screen (AID 602276).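 Further: firefly luciferase from ISG56 promoter only with Renilla not read in this screen; 0% = Sendai virus plus DMSO and 100% = medium plus DMSO without virus.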 To be noted: HEK293 RL24 IRF3 luciferase reporter, at 10 µM, stronger effect = higher value. On the technique in general: In a reporter assay the amount or activity of a reporter protein is the signal.
Assay [9] in a line: TLR3 IRF3 reporter activation blockers – cell-based, poly I:C stimulus, luciferase, 10K MLSCN set, primary screen (AID 602277;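 active means inhibition of the reporter signal at or above 50%; inactive means inhibition below 50%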). To be noted: HEK293-TLR3 RL24 IRF3 luciferase reporter, at 10 µM, stronger effect = higher value.

Active and inactive are the calls of the source.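 How the source made its calls, unless noted: active means inhibition at or above 50% at 10 µM; inactive means inhibition below 50%.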

By inhibition is commonly meant the change of the read-out against control, counted positive when it falls.

Sequence of Voltage-gated potassium channel subunit beta-2 (Rattus norvegicus) (P62483 whole entry, looked up): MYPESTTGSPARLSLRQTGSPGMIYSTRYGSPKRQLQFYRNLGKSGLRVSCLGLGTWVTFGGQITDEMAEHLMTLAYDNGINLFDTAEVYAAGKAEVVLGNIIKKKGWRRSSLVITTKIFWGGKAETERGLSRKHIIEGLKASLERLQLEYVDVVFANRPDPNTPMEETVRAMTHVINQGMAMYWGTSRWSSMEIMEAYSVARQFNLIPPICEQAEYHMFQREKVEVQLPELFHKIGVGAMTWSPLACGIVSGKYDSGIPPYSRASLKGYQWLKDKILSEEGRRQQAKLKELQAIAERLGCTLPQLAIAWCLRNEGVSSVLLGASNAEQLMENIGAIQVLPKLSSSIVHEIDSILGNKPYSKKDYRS

As for `Cn1c(-c2ccccc2)cnc1SCc1nc2ccccc2c(=O)[nH]1`, the cell count in assay [1] was determined as 428. For the same molecule, the inhibition in [1] is 0.8% (inactive); in assay [3], -80.8% (inactive); in [8] it was 11.1% (inactive); in [9] it was -54% (inactive). For the same molecule, the inhibition of aggregation in [2] is -3.4% (inactive). Besides, the nuclei count in [2] stood at 119%; in [3], 109%. In addition, the fluorescence slope in [4] is -0.379 (inactive). In addition, in [5], the NADPH fluorescence slope is -6.5e-05 (inactive). Further, the slope in assay [6] was 0.00544 (inactive). Also, in [7], the result was inactive.

As for `CCOC(=O)/C=C1\SCC(=O)N1Cc1nnc(-c2ccccc2Br)o1`, the cell count in assay [1] came out at 505. The inhibition was 0.5% (inactive) in [1], -51.5% (inactive) in [3], 12.8% (inactive) in assay [8] and 10.1% (inactive) in [9]. For the same molecule, in assay [2], the inhibition of aggregation is -7.7% (inactive). Further, the nuclei count came out at 98.7% in [2] and 123% in assay [3]. Moreover, the fluorescence slope in assay [4] was -0.452 (inactive). Besides, the NADPH fluorescence slope in assay [5] is -5.3e-05 (inactive). Besides, in [6], the slope is 0.00466 (inactive). In assay [7], the result was inactive.

As to `C=CCOC(=O)CC(NC(=O)c1ccccc1)c1ccccc1` (stereo not drawn), the cell count in assay [1] was found to be 510. The inhibition was 9.6% (inactive) in assay [1], -231% (inactive) in [3], 13.9% (inactive) in assay [8] and 99% (active) in assay [9]. The inhibition of aggregation in assay [2] is -15.9% (inactive). Further, the nuclei count came out at 98.4% in [2] and 133% in [3]. The fluorescence slope in [4] was -0.382 (inactive). Further, the NADPH fluorescence slope in assay [5] was -6.2e-05 (inactive). The slope in assay [6] was 0.00447 (inactive). Further, the outcome in [7] was inactive.

Turning to `CCC1(C)Cc2c(sc3nc(SCC(=O)O)[nH]c(=O)c23)CO1` (stereo not drawn), the cell count in [1] came out at 549. For the same molecule, the inhibition in assay [1] is -14.6% (inactive); in [3], -41% (inactive); in assay [8], 1.92% (inactive); in assay [9], 7.26% (inactive). The inhibition of aggregation in [2] is -5% (inactive). Moreover, the nuclei count amounted to 114% in assay [2] and 104% in assay [3]. For the same molecule, in assay [4], the fluorescence slope was -0.391 (inactive). In assay [5], the NADPH fluorescence slope is -1.8e-05 (inactive). In addition, the slope in assay [6] is 0.00549 (inactive). Also, the result in assay [7] was inactive.

On to `CCC(=O)N(Cc1ccco1)c1nc(-c2cc(OC)ccc2OC)cs1`, for which the cell count in assay [1] came out at 643. For the same molecule, the inhibition in assay [1] is -8% (inactive); in [3], -11.7% (inactive); in assay [8], 8.75% (inactive); in [9], 7.6% (inactive). In addition, in assay [2], the inhibition of aggregation was 18.8% (inactive). Also, the nuclei count in [2] came to 100%; in [3], 101%. Moreover, the fluorescence slope in [4] is -0.397 (inactive). Moreover, the NADPH fluorescence slope in assay [5] is -4.8e-05 (inactive). Further, in assay [6], the slope is 0.00497 (inactive). Also, the result in assay [7] was inactive.

Regarding `O=C(CCCn1c(=O)[nH]c2ccsc2c1=O)N1CCN(c2ccccn2)CC1`, in assay [1], the cell count was 665. For the same molecule, the inhibition in [1] was -5.2% (inactive); in assay [3], -13.1% (inactive); in assay [8], 8.33% (inactive); in [9], 13.1% (inactive). Moreover, in assay [2], the inhibition of aggregation was -1% (inactive). In addition, the nuclei count in [2] was found to be 97.2%; in [3] it was 106%. The fluorescence slope in assay [4] was -0.386 (inactive). The NADPH fluorescence slope in [5] is -4.1e-05 (inactive). Besides, the slope in assay [6] was 0.00451 (inactive). Further, the outcome in [7] was inactive.

As to `O=C(/C=C/N1CCOCC1)c1ccc(-c2ccccc2)cc1`, in [1], the cell count was determined as 617. Further, the inhibition is -4.7% (inactive) in assay [1], 33.9% (inactive) in assay [3], -22.9% (inactive) in [8] and -53.1% (inactive) in assay [9]. Also, the inhibition of aggregation in assay [2] was 8.3% (inactive). Besides, the figures for the nuclei count in assay [2] and in assay [3] were 112% and 101%, respectively. Further, in assay [4], the fluorescence slope is -0.398 (inactive). In addition, in [5], the NADPH fluorescence slope is -4.3e-05 (inactive). For the same molecule, the slope in assay [6] is 0.00595 (inactive). For the same molecule, the molecule was called inactive in assay [7].

Turning to `CC(C)Cn1c2c(c(O)c(C(=O)Nc3ncccc3O)c1=O)CCCC2`, the cell count in assay [1] was 576. Also, the inhibition in assay [1] is -5.9% (inactive); in assay [3], 26.1% (inactive); in [8] it was 8.02% (inactive); in assay [9], 10.1% (inactive). For the same molecule, the inhibition of aggregation in assay [2] was 9.6% (inactive). For the same molecule, the nuclei count was 99.1% in [2] and 105% in assay [3]. Also, the fluorescence slope in assay [4] was -0.38 (inactive). In assay [5], the NADPH fluorescence slope is -6.5e-05 (inactive). Further, in assay [6], the slope is 0.00432 (inactive). Moreover, the molecule was classed as inactive in [7].

`CCN1CCN(c2nc3c(c(=O)n(C)c(=O)n3C)n2Cc2cccc3ccccc23)CC1`: the cell count in [1] came to 471. Besides, the inhibition is -6% (inactive) in assay [1], 35.5% (inactive) in [3], 12.4% (inactive) in assay [8] and 18.7% (inactive) in [9]. For the same molecule, the inhibition of aggregation in assay [2] was 14.8% (inactive). The nuclei count in assay [2] stood at 85.1%; in assay [3] it was 80.6%. Moreover, the fluorescence slope in [4] is -0.46 (inactive). For the same molecule, the NADPH fluorescence slope in assay [5] is -5.6e-05 (inactive). In assay [6], the slope was 0.00535 (inactive). In addition, the outcome in assay [7] was inactive.

As to `COc1ccc(Br)cc1-c1noc(-c2ccccc2)n1`, in [1], the cell count worked out at 357. The inhibition in assay [1] is 3% (inactive); in assay [3] it was -51.1% (inactive); in assay [8], 13.4% (inactive); in assay [9], 99.2% (active). In addition, in assay [2], the inhibition of aggregation was -25.4% (inactive). Besides, the nuclei count is 102% in assay [2] and 109% in [3]. In addition, the fluorescence slope in assay [4] was -0.371 (inactive). In addition, the NADPH fluorescence slope in [5] is -6.1e-05 (inactive). In assay [6], the slope is 0.00662 (inactive). The molecule was classed as inactive in assay [7].

For `CCCNC(=O)c1cc(S(=O)(=O)N2CCc3ccccc32)ccc1F`, in assay [1], the cell count was determined as 503. Moreover, the inhibition is -17.2% (inactive) in assay [1], -32.7% (inactive) in [3], 8.07% (inactive) in assay [8] and 0.176% (inactive) in assay [9]. The inhibition of aggregation in [2] is 14.3% (inactive). In addition, the figures for the nuclei count in assay [2] and in assay [3] were 74.6% and 104%, respectively. For the same molecule, the fluorescence slope in assay [4] was -0.412 (inactive). Also, the NADPH fluorescence slope in assay [5] is -7.4e-05 (inactive). In addition, the slope in [6] was 0.00573 (inactive). In addition, the outcome in assay [7] was inactive.

Consider `Cc1cc(C)n2nc(SCC(=O)N(C)Cc3ccccc3)nc2n1`, for which the cell count in assay [1] came out at 407. In addition, the inhibition was 7.4% (inactive) in assay [1], -18.9% (inactive) in [3], -13.5% (inactive) in [8] and -9.42% (inactive) in [9]. For the same molecule, in assay [2], the inhibition of aggregation is -27.8% (inactive). In addition, the values for the nuclei count in assay [2] and in assay [3] were 116% and 115%, respectively. Further, the fluorescence slope in [4] was -0.435 (inactive). The NADPH fluorescence slope in [5] is -6.2e-06 (inactive). In assay [6], the slope was 0.00539 (inactive). The call in assay [7] was inactive.

For the molecule `O=C(CSc1nnc(-c2ccco2)n1CC1CCCO1)NC1CCCC1` (stereo not drawn), the cell count in assay [1] was 336. Besides, the inhibition in assay [1] is -6.2% (inactive); in [3] it was -15.3% (inactive); in [8], 7.82% (inactive); in [9] it was 4.4% (inactive). Moreover, in assay [2], the inhibition of aggregation is 10.7% (inactive). The nuclei count in assay [2] came out at 101%; in [3] it was 121%. Also, the fluorescence slope in assay [4] was -0.361 (inactive). Moreover, in [5], the NADPH fluorescence slope is -5.1e-05 (inactive). Moreover, the slope in assay [6] is 0.00445 (inactive). Besides, the call in [7] was inactive.

Take `Cc1ccc(S(=O)(=O)N(CC(=O)N2CCC(C(N)=O)CC2)Cc2ccc(F)cc2)cc1`: the cell count in assay [1] came to 473. Moreover, the inhibition in assay [1] is 3.5% (inactive); in assay [3], 34.4% (inactive); in assay [8], 10.4% (inactive); in [9], 15.9% (inactive). Also, the inhibition of aggregation in [2] is -8.5% (inactive). In addition, the values for the nuclei count in [2] and in [3] were 91.9% and 110%, respectively. In addition, the fluorescence slope in assay [4] is -0.361 (inactive). In addition, in assay [5], the NADPH fluorescence slope is -6.9e-05 (inactive). Moreover, in assay [6], the slope was 0.00526 (inactive). For the same molecule, the outcome in assay [7] was inactive.

Source of the values: PubChem BioAssay.
